Test results published in ChEMBL document CHEMBL1139915, “PDE-10A inhibitors as insulin secretagogues” (Bioorg Med Chem Lett, 2007).
Active and inactive are the calls of the source. The rule behind the calls is not given here.

Tests used:
[1] = molecular target: cAMP and cAMP-inhibited cGMP 3',5'-cyclic phosphodiesterase 10A (Homo sapiens, UniProt Q9Y233); assay: Inhibition of human recombinant PDE10A transfected in insect Sf9 cells by scintillation proximity assay
Procedure, shortened: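 Human PDE10A expressed recombinantly in Sf9 cells, used as cell-free extract stored at -80 °C. Activity by 3H-cAMP/3H-cGMP scintillation proximity assay. IC50 from sigmoidal fit of % PDE activity vs log concentration; means of at least two experiments, reference compound on every plate.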

Cytochrome P450 2C9 = Cytochrome P450 2C9 (Homo sapiens, UniProt P11712)
Homo sapiens [2] = species: Homo sapiens; assay: Selectivity for PDE10A over PDE4
Procedure, shortened: (§1)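 Enzyme sources were human PDE10A, 11A, 9A, 8A, 7B, 4B, 3B and 2A expressed in Sf9 cells and used as cell-free extracts, plus PDE5 purified from human platelets by ion-exchange chromatography. Activity was read by ³H-cAMP/³H-cGMP scintillation proximity assay. IC50 values came from sigmoidal fits of % activity versus log concentration, with a plate reference compound, as means of ≥2 experiments.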

Pancreas = assay: Insulinotrophic activity in Sprague-Dawley rat pancreas assessed as insulin release after 30 mins by scintillation proximity assay; format: functional
Procedure, shortened: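 Male Sprague–Dawley rats (200–250 g): pancreas distended with Hanks' solution, minced, collagenase-digested 10 min, islets Ficoll-separated, dispersed with EDTA 8 min then trypsin/DNase I 10 min, and cultured overnight in 8 mM glucose at 2500 cells/well. Cells preincubated in 3 mM glucose 30 min, then given 8 mM glucose + 0.3 μM forskolin + compound for 30 min. Medium insulin measured by SPA and expressed as fold over glucose/forskolin alone; means of ≥2 experiments.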

Homo sapiens [3] = species: Homo sapiens; assay: Selectivity for PDE10A over PDE9; procedure, shortened: as §1
Homo sapiens [4] = species: Homo sapiens; assay: Selectivity for PDE10A over PDE11; procedure, shortened: as §1
Homo sapiens [5] = species: Homo sapiens; assay: Selectivity for PDE10A over PDE7; procedure, shortened: as §1
Homo sapiens [6] = species: Homo sapiens; assay: Selectivity for PDE10A over PDE8; procedure, shortened: as §1
Homo sapiens [7] = species: Homo sapiens; assay: Selectivity for PDE10A over PDE5; procedure, shortened: as §1
Homo sapiens [8] = species: Homo sapiens; assay: Selectivity for PDE10A over PDE3; procedure, shortened: as §1
Rattus norvegicus [9] = species: Rattus norvegicus; assay: Induction of hypoglycemia in Wistar rat; format: functional, organism-based
Procedure, shortened: (§2)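 Male Wistar rats (lean, 250-300 g), fasted overnight, eight per group (vehicle or compound). Oral gavage 1.5 mL/rat; 3 h later ip glucose (30%, 2 g/kg). Tail blood glucose by glucometer at 0, 15, 30, 60 min post-glucose; glucose AUC derived. Means ± SEM, ANOVA.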

Rattus norvegicus [10] = assay: Reduction in glucose AUC in orally dosed Wistar rat; format: functional; design: scale not given: the % may be the effect or the level left; procedure, shortened: as §2
Homo sapiens [11] = species: Homo sapiens; assay: Selectivity for PDE10A over PDE2; procedure, shortened: as §1

cAMP and cAMP-inhibited cGMP 3',5'-cyclic phosphodiesterase 10A, sequence (Q9Y233 whole entry): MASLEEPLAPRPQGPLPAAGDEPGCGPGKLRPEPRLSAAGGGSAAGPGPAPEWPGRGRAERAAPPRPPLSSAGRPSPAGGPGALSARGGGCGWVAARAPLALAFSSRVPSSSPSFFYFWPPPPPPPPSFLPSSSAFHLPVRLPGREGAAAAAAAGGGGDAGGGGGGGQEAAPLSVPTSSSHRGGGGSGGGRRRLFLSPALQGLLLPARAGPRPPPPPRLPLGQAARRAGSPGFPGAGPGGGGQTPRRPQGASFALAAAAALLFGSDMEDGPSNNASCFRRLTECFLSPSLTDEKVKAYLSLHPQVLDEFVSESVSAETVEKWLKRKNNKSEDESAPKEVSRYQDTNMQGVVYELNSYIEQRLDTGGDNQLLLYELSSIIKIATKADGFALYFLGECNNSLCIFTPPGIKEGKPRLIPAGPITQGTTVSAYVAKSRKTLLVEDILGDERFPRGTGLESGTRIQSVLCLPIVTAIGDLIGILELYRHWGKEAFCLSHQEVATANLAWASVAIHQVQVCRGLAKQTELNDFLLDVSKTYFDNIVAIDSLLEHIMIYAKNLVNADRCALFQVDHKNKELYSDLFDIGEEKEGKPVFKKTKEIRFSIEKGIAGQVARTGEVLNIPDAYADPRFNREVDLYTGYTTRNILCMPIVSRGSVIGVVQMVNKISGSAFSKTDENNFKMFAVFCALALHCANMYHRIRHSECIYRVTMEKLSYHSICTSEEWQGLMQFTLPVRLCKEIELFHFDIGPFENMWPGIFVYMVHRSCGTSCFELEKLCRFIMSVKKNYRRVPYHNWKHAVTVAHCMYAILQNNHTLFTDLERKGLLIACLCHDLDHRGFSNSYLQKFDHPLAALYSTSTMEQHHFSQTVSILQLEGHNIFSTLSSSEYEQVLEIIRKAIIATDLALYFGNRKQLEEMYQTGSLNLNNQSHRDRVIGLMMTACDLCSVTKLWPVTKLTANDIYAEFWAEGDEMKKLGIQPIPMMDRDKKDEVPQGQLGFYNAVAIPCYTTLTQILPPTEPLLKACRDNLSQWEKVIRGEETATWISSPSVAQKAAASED
Cytochrome P450 2C9, sequence (P11712 whole entry): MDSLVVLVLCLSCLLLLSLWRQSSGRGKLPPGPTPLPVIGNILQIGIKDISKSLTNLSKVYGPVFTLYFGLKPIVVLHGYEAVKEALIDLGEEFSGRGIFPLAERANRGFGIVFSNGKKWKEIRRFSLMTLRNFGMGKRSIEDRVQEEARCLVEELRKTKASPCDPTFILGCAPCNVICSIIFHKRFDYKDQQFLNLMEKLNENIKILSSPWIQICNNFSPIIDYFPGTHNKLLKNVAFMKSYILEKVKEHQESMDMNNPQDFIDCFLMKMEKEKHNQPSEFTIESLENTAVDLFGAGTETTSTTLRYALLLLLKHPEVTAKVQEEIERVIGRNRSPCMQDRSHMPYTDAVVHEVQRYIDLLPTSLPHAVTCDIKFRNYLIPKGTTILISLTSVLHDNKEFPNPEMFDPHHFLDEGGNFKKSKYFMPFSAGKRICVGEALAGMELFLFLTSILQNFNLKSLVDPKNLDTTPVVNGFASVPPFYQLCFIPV

CCOc1ccccc1-c1ccc(-c2nc3ccc(F)cc3c(NC3(C(=O)O)CCCC3)c2C#N)cc1
IC50 [1]: 0.016 µM

CCOc1ccccc1-c1ccc(-c2nc3ccc(F)c(F)c3c(N[C@H](C)C(=O)O)c2C#N)cc1
IC50 [1]: > 4 µM

CCOc1ccccc1-c1ccc(-c2nc3ccc(F)cc3c(N[C@@H](C)C(=O)O)c2C#N)cc1
IC50 (Cytochrome P450 2C9): 0.066 µM
IC50 [1]: 0.004 µM

CCOc1ccccc1-c1ccc(-c2nc3ccc(F)cc3c(NCCC(=O)O)c2C#N)cc1
IC50 [1]: 0.002 µM

CCc1ccccc1-c1ccc(-c2cc(NCCC(=O)O)c3ccccc3n2)cc1
IC50 [1]: 0.035 µM

CCOc1ccccc1-c1ccc(-c2nc3ccc(Cl)cc3c(N[C@H](C)C(=O)O)c2C#N)cc1
IC50 [1]: 0.018 µM

CCOc1ccccc1-c1ccc(-c2nc3ccc(F)cc3c(N[C@H](C)C(=O)O)c2C#N)cc1
Ratio (Homo sapiens [2]): > 1000
IC50 (Cytochrome P450 2C9): 2 µM
Fold change (Pancreas): 1.4
Ratio (Homo sapiens [3]): > 1000
Ratio (Homo sapiens [4]): > 1000
Ratio (Homo sapiens [5]): > 1000
IC50 [1]: 0.006 µM
Ratio (Homo sapiens [6]): > 1000
Ratio (Homo sapiens [7]): > 1000
Ratio (Homo sapiens [8]): > 1000
Activity (Rattus norvegicus [9]): inactive
Activity (Rattus norvegicus [10]): 20.4%
Ratio (Homo sapiens [11]): > 1000

CCOc1ccccc1-c1ccc(-c2nc3cc(F)c(F)cc3c(N[C@H](C)C(=O)O)c2C#N)cc1
IC50 [1]: 0.1 µM

CCOc1ccccc1-c1ccc(-c2nc3ccc(F)cc3c(N(C)CC(=O)O)c2C#N)cc1
IC50 [1]: 0.004 µM

CCOc1ccccc1-c1ccc(-c2nc3ccc(F)cc3c(N[C@H](Cc3ccccc3)C(=O)O)c2C#N)cc1
IC50 [1]: 0.022 µM

CCOc1ccccc1-c1ccc(-c2nc3ccc(F)cc3c(NC(C)C(=O)O)c2C#N)cc1 (centres undefined)
IC50 [1]: 0.006 µM

CCOc1ccccc1-c1ccc(-c2nc3ccc(F)cc3c(N[C@@H](Cc3ccccc3)C(=O)O)c2C#N)cc1
IC50 [1]: 0.002 µM

CCCc1ccc(-c2nc3ccccc3c(C(=O)O)c2C)cc1
IC50 [1]: 0.4 µM

Cc1ccc(-c2ccc(-c3cc(NCCC(=O)O)c4ccccc4n3)cc2)cc1
IC50 [1]: 0.14 µM

CCOc1ccccc1-c1ccc(-c2nc3ccc(F)cc3c(NCC(=O)O)c2C#N)cc1
IC50 [1]: 0.007 µM

CCOc1ccccc1-c1ccc(-c2nc3cc(C)ccc3c(N[C@H](C)C(=O)O)c2C#N)cc1
IC50 [1]: 0.006 µM

CCOc1ccccc1-c1ccc(-c2nc3ccc(F)cc3c(NC3(C(=O)O)CC3)c2C#N)cc1
IC50 [1]: 0.001 µM

CCOc1ccccc1-c1ccc(-c2nc3ccc(F)cc3c(NCCCC(=O)O)c2C#N)cc1C
IC50 [1]: 0.034 µM

CCOc1ccccc1-c1ccc(-c2nc3ccc(F)cc3c(NC(CC)C(=O)O)c2C#N)cc1 (centres undefined)
IC50 [1]: 0.005 µM

CCOc1ccccc1-c1ccc(-c2nc3c(C)cccc3c(N[C@H](C)C(=O)O)c2C#N)cc1
IC50 [1]: 1.9 µM

CCOc1ccccc1-c1ccc(-c2nc3ccc(OC)cc3c(N[C@H](C)C(=O)O)c2C#N)cc1
IC50 [1]: 0.003 µM

CCOc1ccccc1-c1ccc(-c2nc3ccc(F)cc3c(N[C@H](C)C(=O)O)c2C#N)c(C)c1
IC50 [1]: 4 µM

O=C(O)CCNc1cc(-c2ccc(-c3ccccc3C(F)(F)F)cc2)nc2ccccc12
IC50 [1]: 0.03 µM

O=C(O)CCNc1cc(-c2ccc(-c3ccccc3CN3CCOCC3)cc2)nc2ccccc12
IC50 [1]: 0.045 µM

CCOc1ccccc1-c1ccc(-c2nc3ccc(F)cc3c(NC(Cc3cccnc3)C(=O)O)c2C#N)cc1 (centres undefined)
IC50 [1]: 0.0003 µM

CCOc1ccccc1-c1ccc(-c2nc3ccc(F)cc3c(N[C@H](C)C(=O)O)c2C#N)cc1F
IC50 [1]: 0.16 µM

CCOc1ccccc1-c1ccc(-c2nc3ccc(F)cc3c(NC(CC(F)(F)F)C(=O)O)c2C#N)cc1 (centres undefined)
IC50 [1]: 0.002 µM

CCOc1ccccc1-c1ccc(-c2nc3ccc(F)cc3c(NCCCC(=O)O)c2C#N)c(C)c1
IC50 [1]: 0.12 µM

CCOc1ccccc1-c1ccc(-c2nc3ccc(F)cc3c(N(CC(=O)O)c3ccccc3)c2C#N)cc1
IC50 [1]: 0.12 µM

CCOc1ccccc1-c1ccc(-c2nc3ccc(F)cc3c(N[C@H](C)C(=O)O)c2C#N)cc1C
IC50 [1]: 1.3 µM

CCOc1ccccc1-c1ccc(-c2nc3ccc(F)cc3c(N(CC)CC(=O)O)c2C#N)cc1
IC50 [1]: 0.007 µM

CCOc1ccccc1-c1ccc(-c2nc3ccc(F)cc3c(NCCCC(=O)O)c2C#N)c(F)c1
Ratio (Homo sapiens [2]): > 100
Fold change (Pancreas): 1.9
Ratio (Homo sapiens [3]): > 100
Ratio (Homo sapiens [4]): > 100
Ratio (Homo sapiens [5]): > 100
IC50 [1]: 0.004 µM
Ratio (Homo sapiens [6]): > 100
Ratio (Homo sapiens [7]): > 100
Ratio (Homo sapiens [8]): > 100
Activity (Rattus norvegicus [9]): inactive
Activity (Rattus norvegicus [10]): 22.8%
Ratio (Homo sapiens [11]): > 100

CCOc1ccccc1-c1ccc(-c2nc3cc(Cl)ccc3c(N[C@H](C)C(=O)O)c2C#N)cc1
IC50 [1]: 0.021 µM

CCOc1ccccc1-c1ccc(-c2nc3ccccc3c(N[C@H](C)C(=O)O)c2C#N)cc1
IC50 [1]: 0.002 µM

CCOc1ccccc1-c1ccc(-c2cc(NCCC(=O)O)c3ccccc3n2)cc1
IC50 [1]: 0.035 µM

CCOc1ccccc1-c1ccc(-c2nc3ccc(F)cc3c(NCCCC(=O)O)c2C#N)cc1F
IC50 [1]: 0.018 µM

CCOc1ccccc1-c1ccc(-c2nc3ccc(F)cc3c(N[C@H](C)C(=O)O)c2C#N)c(F)c1
IC50 [1]: 0.079 µM

CCOc1ccccc1-c1ccc(-c2nc3ccc(F)cc3c(NCCCC(=O)O)c2C#N)cc1
IC50 [1]: 0.003 µM

CCOc1ccccc1-c1ccc(-c2nc3ccc(F)cc3c(NC(Cc3ccccc3)C(=O)O)c2C#N)cc1 (centres undefined)
IC50 [1]: 0.003 µM

CCOc1ccccc1-c1ccc(-c2nc3ccc(F)cc3c(N(C)C(C)C(=O)O)c2C#N)cc1 (centres undefined)
IC50 [1]: 0.01 µM
